# Screens from PubChem.
# In the library only some 3.7% were active in any assay of this set; here they are far more common.
# hERG rescue: compounds protecting human hERG from proarrhythmic drug block | CHO-hERG, FluxOR thallium flux, dofetilide IC70 present | activation (rescue from dofetilide block), less the hit threshold, % at 10 µM | hit rate 0.51% among 310,000 | AID 1511;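 active = activation above the mean of controls blocked by dofetilide plus 5 SD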;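 also: thallium influx through hERG after potassium depolarization seen as dye fluorescence rise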
# KCNQ1 act: human KCNQ1 channel potentiation or activation. CHO-K1 KCNQ1, thallium flux FluxOR fluorescence; stronger effect = higher value. B-score at 10 µM. hit rate 0.35% among 310,000. AID 2648;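 active = fluorescence ratio B-score, a plate-corrected score, at least three library SD, with initial intensity B-score within 5 SD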
#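 Doses: Single concentration per compound, DMSO matched to controls | Test system: KCNQ1-transfected CHO-K1 cells | Timing: 90 min dye loading and 20 min compound exposure, both at room temperature | Measured by: Kinetic FluxOR thallium fluorescence, 10-s 1-Hz baseline, 110-s post-stimulus read | Medium: Assay buffer with matched DMSO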
# KCNK9 inh: blocks the human KCNK9 two-pore domain potassium channel; AID 488922; hit rate 1.2% among 310,000; B-score at 10 µM; HEK293 KCNK9, FluxOR thallium flux fluorescence; stronger effect = lower value; Q9NPC2;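 active = ratio B-score over 3 SD below the library mean, with starting fluorescence within 5 SD of its mean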;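 also: negative B-score means less thallium flux so channel inhibition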
# Target sequence (Q9NPC2 whole entry, looked up, the tested form may be a part): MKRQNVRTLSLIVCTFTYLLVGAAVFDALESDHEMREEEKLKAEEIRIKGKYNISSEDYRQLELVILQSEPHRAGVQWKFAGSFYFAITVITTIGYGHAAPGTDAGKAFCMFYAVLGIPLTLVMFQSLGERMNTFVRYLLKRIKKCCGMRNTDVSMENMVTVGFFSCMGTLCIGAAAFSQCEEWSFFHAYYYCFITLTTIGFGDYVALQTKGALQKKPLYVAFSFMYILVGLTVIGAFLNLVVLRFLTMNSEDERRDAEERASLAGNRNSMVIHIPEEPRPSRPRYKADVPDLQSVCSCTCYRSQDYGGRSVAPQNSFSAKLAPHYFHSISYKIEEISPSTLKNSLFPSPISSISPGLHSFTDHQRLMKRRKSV
# KCNQ1 block: blocks the human KCNQ1 potassium channel | P51787 | CHO-K1 KCNQ1, FluxOR thallium flux fluorescence; stronger effect = higher value | B-score at 10 µM | hit rate 1.3% among 310,000 | AID 2642;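 active = compounds whose thallium flux B-score, printed positive for inhibition, exceeds three library SD while starting fluorescence stays within three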;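 also: channel opened by potassium depolarization with thallium stimulus after 20 min compound exposure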
# KCNK3 inh: human KCNK3 channel inhibition, primary screen | O14649 | B-score at 10 µM | AID 602410 | CHO-KCNK3 thallium flux, FluxOR fluorescence; stronger effect = lower value | hit rate 0.84% among 340,000;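 active = B-score under library mean minus 4 SD, starting fluorescence ratio at most library mean plus 5 SD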;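 also: more negative B-score means stronger inhibition of thallium flux through KCNK3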
# Kir21 inh: blocks the mouse Kir2.1 inward-rectifier potassium channel; P35561; HEK293-Kir2.1, FluxOR thallium flux fluorescence; stronger effect = lower value; B-score at 10 µM; hit rate 0.85% among 310,000;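 active = fluorescence ratio B-score at or below minus 3 SD of library scores, with starting-brightness B-score within 2 SD, cut at about -4.2 in these data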;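 also: channel flux triggered by added potassium and thallium sulfate stimulus; B-score of peak minus minimum fluorescence over baseline after thallium stimulus; more negative B-score means stronger Kir2.1 block with less thallium influx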
# KCNK9 inh conf: confirmation of human KCNK9 potassium channel inhibitors; shares compounds with KCNK9 inh; HEK293 KCNK9 cells, FluxOR thallium flux fluorescence; inhibition, % at 10 µM; hit rate 43% among 4,900;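 active = thallium signal inhibited by more than 5 SD of the compound-free buffer control wells, on both duplicate plates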;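 also: 0% = assay buffer control wells without compound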
# Kir2-1 spec: tests whether KCNK9 modulators also affect mouse Kir2.1. Kir2.1 cells, FluxOR thallium flux fluorescence. inhibition, % at 10 µM. shares compounds with KCNK9 inh. hit rate 4% among 4,900;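 active = thallium signal drop more than 5 SD beyond the mean of the no-compound control wells, seen in both duplicate plates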;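 also: signal is fluorescence rise after thallium addition divided by baseline fluorescence; plate controls were assay buffer only for no effect and full block by chlorpromazine control for full effect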
# HEK293 Tl ctr: second counter-screen for KCNK9 modulators: effect in non-induced cells; shares compounds with KCNK9 inh; non-induced KCNK9-HEK293, FluxOR thallium flux; inhibition, % at 10 µM; AID 492997; hit rate 40% among 4,900;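 active = thallium signal drop beyond 5 SD of the untreated control mean, on both duplicate plates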;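 also: plate controls were buffer only IC0 wells for no effect and SID17386958 at its maximal inhibitory level for full effect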
# * marks the source's active call; other numbers are inactive results; i = inactive; nt = no result given.
SMILES,hERG rescue,KCNQ1 act,KCNK9 inh,KCNQ1 block,KCNK3 inh,Kir21 inh,KCNK9 inh conf,Kir2-1 spec,HEK293 Tl ctr
Cc1ccc(O)c(C(=O)c2cc(C(=O)NCc3ccccc3)c(=O)n(Cc3ccccc3)c2)c1,-4.6,i,-10.2*,i,i,-0.73,38.0%*,i,46.0%*
CSc1ncc(CN2CCCC(C(=O)c3sccc3C)C2)cn1 (stereo not given),-5.3,i,i,i,i,-0.66,i,i,i
FC(F)(F)c1cccc(-n2nnnc2C2(N3CCOCC3)CCCCC2)c1,-6.7,i,-9.98*,i,i,0.16,42.5%*,i,35.0%*
O=P(O)(Oc1ccccc1)c1ccccc1,nt,nt,nt,nt,i,nt,nt,nt,nt
NC(N)=Nc1ccc2[nH]c3c(c2c1)C[C@@]1(O)[C@H]2Cc4ccc(O)c5c4[C@@]1(CCN2CC1CC1)[C@H]3O5,nt,nt,nt,nt,i,nt,nt,nt,nt
Cc1cccc(CN2CCCN(Cc3ccc(Cl)cc3)S2(=O)=O)c1,-5.4,i,i,i,i,-0.45,nt,nt,nt
CCCc1cc(=O)oc2cc(OCC(=O)N3CCC(C(=O)O)(c4ccccc4)CC3)ccc12,-3.5,i,i,i,i,-0.11,nt,nt,nt
Cc1cc(O)c(CN2CC=C(c3ccccc3)CC2)cc1C(C)C,-9.4,i,i,i,i,1.29,i,i,i
COC(=O)C1=C(c2ccccc2OCc2ccccc2)C[C@@H]2CC[C@H]1N2C(=O)NCCCOC(C)C,nt,nt,nt,nt,i,nt,nt,nt,nt
Cn1cc(C=C(C#N)C#N)c2ccccc21,1.5,i,-8.35*,i,i,-9.25,i,i,52.5%*
Cc1ccc(CN2CCCC(C(=O)c3cccc(C(F)(F)F)c3)C2)o1 (stereo not given),-14.7,i,i,i,i,-1.67,i,i,i
Cc1nn(Cc2ccccc2Cl)c(Cl)c1C(=O)OCC(=O)NC(=O)NC1CCCCC1,-7.5,i,i,i,i,0.91,i,i,i
Cc1c(C(=O)c2ccccc2)c2ccccc2n1C,-11.5,i,i,i,i,-0.94,nt,nt,nt
COc1cccc(NP(=O)(Oc2ccccc2Cl)Oc2ccccc2Cl)c1,-2.5,i,-10.1*,i,i,0,38.5%*,i,38.0%*
O=C(c1ccc2c(c1)OCO2)C1CCCN(Cc2c(F)cccc2Cl)C1 (stereo not given),-10.5,i,i,i,i,-0.94,i,i,i
CCOP(=O)(C#CC(C)(C)C)C(C)(O)c1ccccc1 (stereo not given),-8.7,i,i,i,i,0.28,nt,nt,nt
COC(=O)C1=C(c2ccc(Cl)c(C(F)(F)F)c2)C[C@@H]2CC[C@H]1N2C(=O)NCCCOC(C)C,nt,nt,nt,nt,i,nt,nt,nt,nt
COc1ccc(C2NCCc3[nH]cnc32)cc1 (stereo not given),-4.3,i,i,i,i,-0.05,nt,nt,nt
CCN1CCN(Cc2ccc(C)cc2)CC1,-4.5,i,i,i,i,1.86,nt,nt,nt
CNC(=O)c1cccn(Cc2ccc(C(F)(F)F)cc2)c1=O,-2.4,i,i,i,i,0.15,nt,nt,nt
Cn1c(O)c(N=Nc2cccc(S(=O)(=O)N3CCOCC3)c2)c(=O)n(C)c1=O,-1.3,i,i,i,i,-0.03,nt,nt,nt
NP(=O)(OCCCc1ccccc1)Oc1ccccc1Cl (stereo not given),-3.3,i,i,i,i,0.38,nt,nt,nt
FC(F)(F)c1ccc2c(c1)N(CCCN1CCN(CCCl)CC1)c1ccccc1S2,-14.1,i,i,i,i,-0.52,i,i,i
OC(CN1CC=C(c2ccccc2)CC1)c1ccccc1 (stereo not given),-4.6,i,i,i,i,0,nt,nt,nt
CN1C(=O)C(=Cc2ccccc2OCc2ccccc2Cl)C(=O)N(C)C1=O,-7.8,i,i,i,i,-2.96,nt,nt,nt
SMILES,hERG rescue,KCNQ1 act,KCNK9 inh,KCNQ1 block,KCNK3 inh,Kir21 inh,KCNK9 inh conf,Kir2-1 spec,HEK293 Tl ctr
CCCNS(=O)(=O)c1ccc(OCC(=O)N2CCN(Cc3ccc4c(c3)OCO4)CC2)c(C)c1,-13.5,i,i,i,i,0.75,nt,nt,nt
COc1cccc(C(=O)C2CCCN(Cc3ccc(F)cc3)C2)c1 (stereo not given),-6.8,i,i,i,i,-3.08,i,i,i
Oc1c(Cl)c(Cl)c(Cl)c(Cl)c1Cl,-13.8,i,i,i,i,0.83,i,i,i
c1ccc(CNCCc2c[nH]c3ccccc23)cc1,-5.7,i,i,i,i,-0.43,nt,nt,nt
O=C(c1cc(F)ccc1F)C1CCCN(Cc2cccc(Cl)c2)C1 (stereo not given),-10.4,i,i,i,i,0.19,i,i,i
CCN(CC)c1ccc(CC2C(=O)N(C)C(=O)N(C)C2=O)cc1,-10.4,i,i,i,i,-2.39,i,i,i
O=[N+]([O-])c1c2ccccc2cc2ccccc12,nt,nt,nt,nt,i,nt,nt,nt,nt
CC1(C)CN2C(c3ccc(Cl)cc3)N2C1 (stereo not given),-4.9,i,i,i,i,-0.49,nt,nt,nt
CC1(C(O)(C#CCN2CCCCC2)c2ccccc2)CCCC1 (stereo not given),-13.4,i,i,i,i,-1.01,nt,nt,nt
CC(=NCCN1CCCCC1)c1c(O)n(-c2ccccc2)c(=O)[nH]c1=O,-9.8,i,i,i,i,-1.34,i,i,i
Cc1ccc(CN2CCCN(Cc3ccc(C)cc3)S2(=O)=O)cc1,-4.3,i,i,i,i,-0.66,i,i,i
O=c1[nH]c(=S)n(CCC2=CCCCC2)c(O)c1/C=N/Nc1ccccc1,-13.4,i,i,i,i,-1.94,i,i,25.0%*
COc1cc(CN2CCCC(C(=O)c3sccc3C)C2)cc(Cl)c1O (stereo not given),-10.4,i,i,i,i,-1.59,i,i,i
COc1ccc(/C=C/C=C2C(=O)NC(=S)NC2=O)cc1,nt,nt,nt,nt,i,nt,nt,nt,nt
